Values after ≈ are worked out from the molar mass of the structure shown.
Columns and labels:
[1] = molecular target: Disintegrin and metalloproteinase domain-containing protein 17 (Homo sapiens, UniProt P78536); test: Inhibition of TACE using scintillation proximity assay (SPA)
[2] = molecular target: T1, Interstitial collagenase (Homo sapiens, UniProt P03956); test: Inhibition potency was determined by fluorescence-based peptide assay against matrix metalloprotease-1; design: species or system Escherichia coli
T1 sequence (P03956 whole entry): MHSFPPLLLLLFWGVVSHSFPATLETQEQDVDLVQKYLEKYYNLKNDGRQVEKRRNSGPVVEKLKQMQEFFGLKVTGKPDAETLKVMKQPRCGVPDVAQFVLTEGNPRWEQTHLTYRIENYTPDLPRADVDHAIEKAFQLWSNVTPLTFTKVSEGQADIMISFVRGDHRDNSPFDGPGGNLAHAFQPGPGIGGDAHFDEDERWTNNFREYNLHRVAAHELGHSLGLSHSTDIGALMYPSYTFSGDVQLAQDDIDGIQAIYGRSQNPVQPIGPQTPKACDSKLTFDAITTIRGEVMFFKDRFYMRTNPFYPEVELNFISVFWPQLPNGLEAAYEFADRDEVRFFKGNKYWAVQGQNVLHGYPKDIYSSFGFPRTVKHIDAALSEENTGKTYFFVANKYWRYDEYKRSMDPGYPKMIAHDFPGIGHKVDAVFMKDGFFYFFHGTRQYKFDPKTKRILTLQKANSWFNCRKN
Procedure, shortened: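 Recombinant MMP-1 catalytic domain expressed in E. coli, refolded 1 h in 200 mM NaCl, 50 mM Tris, 5 mM CaCl2, 10 μM ZnSO4, 0.01% Brij 35, pH 7.6, and assayed at 1.0 nM in the same buffer. Enzyme preincubated 20 min at room temperature with inhibitor (eleven-point 3-fold dilutions). Reaction started with fluorogenic Dnp-Pro-Cha-Gly-Cys(Me)-His-Ala-Lys(Nma)-NH2; ex 343/em 450 nm; IC50 (nM).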

[3] = molecular target: Matrix metalloproteinase-9 (Homo sapiens, UniProt P14780); test: Inhibition potency was determined by fluorescence-based peptide assay against matrix metalloprotease-9
Matrix metalloproteinase-9, sequence (P14780 whole entry, the tested form may be a part): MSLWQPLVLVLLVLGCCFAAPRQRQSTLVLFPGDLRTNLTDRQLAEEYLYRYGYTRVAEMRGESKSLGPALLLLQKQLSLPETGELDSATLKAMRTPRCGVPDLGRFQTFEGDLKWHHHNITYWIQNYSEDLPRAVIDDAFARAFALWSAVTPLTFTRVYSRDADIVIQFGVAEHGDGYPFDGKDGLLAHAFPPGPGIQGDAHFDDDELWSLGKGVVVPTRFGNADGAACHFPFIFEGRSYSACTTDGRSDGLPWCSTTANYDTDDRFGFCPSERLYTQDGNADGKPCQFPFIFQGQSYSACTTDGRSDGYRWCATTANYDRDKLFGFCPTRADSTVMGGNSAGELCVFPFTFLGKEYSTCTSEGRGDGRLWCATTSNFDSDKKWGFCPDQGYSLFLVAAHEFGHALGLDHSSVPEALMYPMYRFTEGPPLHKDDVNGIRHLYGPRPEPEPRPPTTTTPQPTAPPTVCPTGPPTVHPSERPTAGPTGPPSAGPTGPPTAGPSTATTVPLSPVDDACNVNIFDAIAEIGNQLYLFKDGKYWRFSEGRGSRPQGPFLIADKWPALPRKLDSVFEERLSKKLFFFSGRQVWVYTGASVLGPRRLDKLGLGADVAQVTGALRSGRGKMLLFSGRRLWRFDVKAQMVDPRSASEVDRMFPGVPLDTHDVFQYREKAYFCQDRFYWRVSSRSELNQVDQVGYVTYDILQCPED
Procedure, shortened: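 Catalytic domain of proMMP-9 purified from baculovirus-infected T. ni cell media, 0.1 nM in 200 mM NaCl, 50 mM Tris, 5 mM CaCl2, 10 μM ZnSO4, 0.01% Brij 35, pH 7.6. Preincubated with inhibitor 20 min at room temperature; fluorogenic Dnp-Pro-Cha-Gly-Cys(Me)-His-Ala-Lys(Nma)-NH2 added; fluorescence ex 343/em 450 nm; eleven-point 3-fold dilutions give IC50 (nM).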

[4] = molecular target: Stromelysin-1 (Homo sapiens, UniProt P08254); test: Inhibition potency was determined by fluorescence-based peptide assay against matrix metalloprotease-3; design: species or system Escherichia coli
Stromelysin-1, sequence (P08254 whole entry): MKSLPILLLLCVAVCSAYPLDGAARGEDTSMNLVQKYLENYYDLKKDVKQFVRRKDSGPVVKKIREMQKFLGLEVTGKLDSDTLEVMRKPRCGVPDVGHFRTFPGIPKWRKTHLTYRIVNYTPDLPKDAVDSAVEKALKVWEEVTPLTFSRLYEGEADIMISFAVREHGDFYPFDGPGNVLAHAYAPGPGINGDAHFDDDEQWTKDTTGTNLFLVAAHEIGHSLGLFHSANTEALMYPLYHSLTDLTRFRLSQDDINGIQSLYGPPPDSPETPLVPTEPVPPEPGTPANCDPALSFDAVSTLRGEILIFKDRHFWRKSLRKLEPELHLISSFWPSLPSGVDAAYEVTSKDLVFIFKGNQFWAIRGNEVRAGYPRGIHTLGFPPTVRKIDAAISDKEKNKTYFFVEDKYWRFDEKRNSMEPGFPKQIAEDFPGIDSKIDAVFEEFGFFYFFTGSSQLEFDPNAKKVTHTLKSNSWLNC
Procedure, shortened: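 Full-length active MMP-3 expressed in E. coli, refolded 1 h in 200 mM NaCl, 50 mM Tris, 5 mM CaCl2, 10 μM ZnSO4, 0.01% Brij 35, pH 7.6, used at 5 nM in the same buffer. Preincubated 20 min at room temperature with inhibitor across eleven 3-fold dilutions, then fluorogenic Dnp-Pro-Cha-Gly-Cys(Me)-His-Ala-Lys(Nma)-NH2 added; product read at ex 343/em 450 nm; IC50 (nM).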

[5] = tested on: Mus musculus; test: Inhibition of soluble TNF-alpha production in LPS-Stimulated mice by administration of 40 mg/kg compound per orally; type: functional; settings: route oral
Procedure, shortened: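 Female C3H/hen mice gavaged at 40 mg/kg (5 mL/kg, homogenized suspension in 0.5% HPMC/0.1% Tween 80) 10 min before ip LPS 0.2 mg/kg in PBS. Killed at 90 min; vena cava plasma TNF-α by ELISA. Percent inhibition vs vehicle group, n = 7 each, 2-sided t-test.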

[6] = Solubility in simulated gastric fluid; type: physicochemical; settings: read-out: S
[7] = tested on: Mus musculus; test: Inhibition of soluble TNF-alpha production in LPS-Stimulated mice by administration of 40 mg/kg compound subcutaneously; type: functional; settings: sc, route subcutaneous
Procedure, shortened: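 Female C3H/hen mice given 40 mg/kg sc (0.2 mL; DMSO stock into 0.9% NaCl/30% Trappsol HPB-20, final 1% DMSO) 10 min before ip LPS 0.2 mg/kg in PBS. Plasma from vena cava at 90 min, TNF-α by ELISA; percent inhibition vs vehicle controls, n = 7 per group, 2-sided t-test.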

[8] = species: Rattus norvegicus; test: Inhibition of TNF alpha production in rat Zymosan inflammation model; type: functional
Procedure, shortened: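 Male Lewis rats given single sc dose (50 mg/kg) as aqueous suspension in 5% EtOH, 5% propylene glycol, 10% Cremephore, 10% Molecusol (5 mL/kg), 10 min before intrapleural zymosan (0.5 mg in 0.25 mL H2O).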

Disintegrin and metalloproteinase domain-containing protein 17, sequence (P78536 whole entry, the tested form may be a part): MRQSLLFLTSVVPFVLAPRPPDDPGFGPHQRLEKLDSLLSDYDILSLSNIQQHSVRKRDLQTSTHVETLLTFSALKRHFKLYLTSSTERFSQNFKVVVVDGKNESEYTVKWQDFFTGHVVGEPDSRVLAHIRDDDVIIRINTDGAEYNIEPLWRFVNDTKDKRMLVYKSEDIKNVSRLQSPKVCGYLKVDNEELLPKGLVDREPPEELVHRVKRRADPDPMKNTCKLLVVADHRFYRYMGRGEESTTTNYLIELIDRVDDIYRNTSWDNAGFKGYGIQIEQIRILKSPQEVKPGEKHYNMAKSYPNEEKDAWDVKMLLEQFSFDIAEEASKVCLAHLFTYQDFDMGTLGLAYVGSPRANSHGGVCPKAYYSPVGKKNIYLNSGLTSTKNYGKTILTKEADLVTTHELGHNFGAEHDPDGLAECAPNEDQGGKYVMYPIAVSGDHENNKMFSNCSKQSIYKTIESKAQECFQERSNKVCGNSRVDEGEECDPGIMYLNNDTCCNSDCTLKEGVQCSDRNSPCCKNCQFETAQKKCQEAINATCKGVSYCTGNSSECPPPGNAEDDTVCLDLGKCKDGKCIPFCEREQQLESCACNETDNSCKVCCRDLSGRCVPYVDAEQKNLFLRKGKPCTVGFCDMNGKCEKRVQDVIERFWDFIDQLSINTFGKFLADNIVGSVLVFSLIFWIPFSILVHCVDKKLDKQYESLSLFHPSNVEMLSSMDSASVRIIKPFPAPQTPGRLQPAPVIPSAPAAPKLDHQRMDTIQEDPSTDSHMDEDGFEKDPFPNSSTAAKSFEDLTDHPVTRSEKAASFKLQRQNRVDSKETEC

Structure (SMILES) | IC50 [1] | IC50 [2] | IC50 [3] | IC50 [4] | inhibition in vivo at 40 mg/kg [5] | solubility [6] | inhibition in vivo at 40 mg/kg [7] | Inhibition [8]
N/C(=N/CCC[C@H](NC(=O)[C@H](CC1CCCCC1)[C@H](CCC(F)(F)F)N(O)C=O)C(=O)Nc1nccs1)N[N+](=O)[O-] | 5 nM | 110 nM | 49 nM | 214 nM | -24% | 54 µg/mL (≈ 88.7 µM) | 73% | 
CC(C)C[C@@H](C(=O)N[C@H](C(=O)Nc1nccs1)[C@H](C)CC/N=C(/N)NS(C)(=O)=O)[C@H](C(C)C)N(O)C=O | 35 nM | 8.1 nM | 12 nM | 49 nM | 7% |  |  | 
CCC[C@@H]([C@@H](Cc1ccc(C)s1)C(=O)N[C@@H](CCC/N=C(/N)N[N+](=O)[O-])C(=O)Nc1nccs1)N(O)C=O |  | > 2500 nM | 190 nM | 79 nM |  |  |  | 
CC1CCC(C[C@@H](C(=O)N[C@@H](CCC/N=C(/N)N[N+](=O)[O-])C(=O)Nc2nccs2)[C@H](C(C)C)N(O)C=O)CC1 (stereo partly drawn) |  | 85 nM | 35 nM | 76 nM | -6% | 210 µg/mL (≈ 369 µM) | 71% | 
CC(C)C[C@@H](C(=O)N[C@H](C(=O)Nc1nccs1)[C@H](C)CC/N=C(/N)N[N+](=O)[O-])[C@H](C)N(O)C=O | 7 nM | 38 nM | 19 nM | 273 nM | -2% | > 850 µg/mL |  | 
NC(=NCCC[C@H](NC(=O)[C@H](CC1CCCCC1)[C@H](C1CC1)N(O)C=O)C(=O)Nc1nccs1)N[N+](=O)[O-] | 22 nM | 144 nM | 602 nM | 1490 nM | -3% | 920 µg/mL (≈ 1660 µM) | 56% | 
CCC[C@@H]([C@@H](CC(C)C)C(=O)N[C@H](C(=O)Nc1nccs1)[C@H](C)CC/N=C(/N)N[N+](=O)[O-])N(O)C=O | 5 nM | 24 nM | 13 nM | 47 nM | -10% |  |  | 
CCC[C@@H]([C@@H](CC1CCC(C)CC1)C(=O)N[C@@H](CCC/N=C(/N)N[N+](=O)[O-])C(=O)Nc1nccs1)N(O)C=O (stereo partly drawn) | 9 nM | 188 nM | 115 nM | 200 nM | -19% | 160 µg/mL (≈ 281 µM) | 64% | 
CCC[C@@H]([C@@H](CC(C)C)C(=O)N[C@@H](CCC/N=C(/N)N[N+](=O)[O-])C(=O)Nc1nccs1)N(O)C=O |  | 34 nM | 13 nM | 31 nM | -29% | > 1600 µg/mL | 96% | 30%
CCC[C@@H]([C@@H](CC1CCCCC1)C(=O)N[C@@H](CCC/N=C(/N)N[N+](=O)[O-])C(=O)Nc1nccs1)N(O)C=O | 8 nM | 108 nM | 55 nM | 203 nM | -27% | 330 µg/mL (≈ 595 µM) | 72% | 
CC(C)C[C@@H](C(=O)N[C@@H](CCC/N=C(/N)N[N+](=O)[O-])C(=O)Nc1nccs1)[C@H](Cc1ccccc1)N(O)C=O |  | 26 nM | 11 nM | 31 nM |  |  |  | 

Second part, led by results:

IC50 [1] | IC50 [2] | IC50 [3] | IC50 [4] | Structure (SMILES) | inhibition in vivo at 40 mg/kg [5] | solubility [6] | inhibition in vivo at 40 mg/kg [7] | Inhibition [8]
11 nM | > 2700 nM | 379 nM | 218 nM | CCC[C@@H]([C@@H](Cc1ccc(C)s1)C(=O)N[C@@H](CCC/N=C(/N)NS(=O)(=O)c1ccccn1)C(=O)Nc1nccs1)N(O)C=O |  |  |  | 
6 nM | 76 nM | 43 nM | 84 nM | CCC[C@@H]([C@@H](CC(C)C)C(=O)N[C@@H](CCC/N=C(/N)NS(=O)(=O)c1ccccn1)C(=O)Nc1nccs1)N(O)C=O | -28% |  |  | 
12 nM | 18 nM | 8.5 nM | 169 nM | CC(C)C[C@@H](C(=O)N[C@H](C(=O)Nc1nccs1)[C@H](C)CC/N=C(/N)NS(C)(=O)=O)[C@H](C)N(O)C=O | -3% | > 2130 µg/mL |  | 
42 nM | 21 nM | 22 nM | 62 nM | CC(C)C[C@@H](C(=O)N[C@@H](CCC/N=C(/N)NS(C)(=O)=O)C(=O)Nc1nccs1)[C@H](C(C)C)N(O)C=O |  |  |  | 
16 nM | 96 nM | 71 nM | 115 nM | CC1CCC(C[C@@H](C(=O)N[C@@H](CCCN=C(N)NS(=O)(=O)c2ccccn2)C(=O)Nc2nccs2)[C@H](C(C)C)N(O)C=O)CC1 (stereo partly drawn) | -9% |  |  | 
7.9 nM | 100 nM | 51 nM | 122 nM | CCC[C@@H]([C@@H](CC(C)C)C(=O)N[C@@H](CCCN=C(N)NS(C)(=O)=O)C(=O)Nc1nccs1)N(O)C=O |  | > 1130 µg/mL |  | 
8 nM | 52 nM | 22 nM | 17 nM | CC(C)C[C@@H](C(=O)N[C@H](C(=O)Nc1nccs1)[C@H](C)CC/N=C(/N)NS(C)(=O)=O)[C@H](CCC(F)(F)F)N(O)C=O | -5% |  |  | 
6 nM | 133 nM | 143 nM | 282 nM | CCC[C@@H]([C@@H](CC1CCC(C)CC1)C(=O)N[C@@H](CCCN=C(N)NS(=O)(=O)c1ccccn1)C(=O)Nc1nccs1)N(O)C=O (stereo partly drawn) |  | 160 µg/mL (≈ 241 µM) |  | 
6 nM | 57 nM | 48 nM | 156 nM | CCC[C@@H]([C@@H](CC(C)C)C(=O)N[C@H](C(=O)Nc1nccs1)[C@H](C)CCN=C(N)NS(C)(=O)=O)N(O)C=O | 28% |  |  | 
14 nM | 122 nM | 89 nM | 155 nM | CC1CCC(C[C@@H](C(=O)N[C@@H](CCCN=C(N)NS(C)(=O)=O)C(=O)Nc2nccs2)[C@H](C(C)C)N(O)C=O)CC1 (stereo partly drawn) | 32% | 1400 µg/mL (≈ 2330 µM) |  | 
